Measurements taken from ChEMBL document CHEMBL1153007, “Mono and bis-6-arylbenzimidazo[1,2-c]quinazolines: a new class of antimicrobial agents” (2009).
≈ marks a conversion by molar mass, not a printed value.

Legend:
Candida albicans [1] = assay: Antifungal activity against Candida albicans at 1000 ug/ml after 72 hrs by agar diffusion method; type: functional; details: read-out: IZ
Method in brief: (§1)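 Strains grown and maintained on Sabouraud glucose agar. Test solution at 1000 µg/ml placed in bores cut in the agar. Plates incubated at 26 °C for 72 h, then the zone of inhibition around each bore was measured. Ketoconazole plates as standard; one-way ANOVA at p ≤ 0.05.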

Aspergillus niger [2] = assay: Antifungal activity against Aspergillus niger at 1000 ug/ml after 72 hrs by agar diffusion method; type: functional; details: read-out: IZ; method in brief: as §1
Klebsiella pneumoniae [3] = assay: Antibacterial activity against Klebsiella pneumoniae at 1000 ug/ml after 24 hrs by agar diffusion method; type: functional; details: read-out: IZ
Method in brief: (§2)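 Cup-plate agar diffusion on nutrient agar. Cultures grown overnight in NA broth at 37 °C and swabbed onto plates. Test solution at 1000 μg/ml added to 6 mm bores. Plates incubated at 37 °C for 24 h; zone of inhibition measured. Ampicillin plate as standard; one-way ANOVA at p ≤ 0.05.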

Bacillus subtilis [4] = assay: Antibacterial activity against Bacillus subtilis at 1000 ug/ml after 24 hrs by agar diffusion method; type: functional; details: read-out: IZ; method in brief: as §2
Staphylococcus aureus [5] = assay: Antibacterial activity against Staphylococcus aureus at 1000 ug/ml after 24 hrs by agar diffusion method; type: functional; details: read-out: IZ; method in brief: as §2
Escherichia coli [6] = assay: Antibacterial activity against Escherichia coli at 1000 ug/ml after 24 hrs by agar diffusion method; type: functional; details: read-out: IZ; method in brief: as §2
Streptococcus pyogenes [7] = assay: Antibacterial activity against Streptococcus pyogenes at 1000 ug/ml after 24 hrs by agar diffusion method; type: functional; details: read-out: IZ; method in brief: as §2
Trichoderma viride [8] = assay: Antifungal activity against Trichoderma viride at 1000 ug/ml after 72 hrs by agar diffusion method; type: functional; details: read-out: IZ; method in brief: as §1
[9] = test system: Salmonella enterica subsp. enterica; assay: Antibacterial activity against Salmonella Typhimurium at 1000 ug/ml after 24 hrs by agar diffusion method; type: functional, Salmonella enterica subsp. enterica serovar Typhimurium; details: read-out: IZ; method in brief: as §2
Bacillus subtilis [10] = assay: Antibacterial activity against Bacillus subtilis after 24 hrs by liquid dilution method; type: functional
Method in brief: (§3)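 Liquid dilution in tubes: 1 ml compound solution (stocks 2.5, 5, 10, 15, 20, 25, 30, 35, 40, 45, 50 µg/ml, prepared in appropriate solvent) plus 0.2 ml bacterial inoculum and 3.8 ml sterile water; incubated 24 h, checked for turbidity. MIC taken as lowest concentration with no growth. Ampicillin as reference.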

Staphylococcus aureus [11] = assay: Antibacterial activity against Staphylococcus aureus after 24 hrs by liquid dilution method; type: functional; method in brief: as §3
[12] = test system: Salmonella enterica subsp. enterica; assay: Antibacterial activity against Salmonella Typhimurium after 24 hrs by liquid dilution method; type: functional, Salmonella enterica subsp. enterica serovar Typhimurium; method in brief: as §3
Trichoderma viride [13] = assay: Antifungal activity against Trichoderma viride after 24 hrs by liquid dilution method
Candida albicans [14] = assay: Antifungal activity against Candida albicans after 72 hrs by liquid dilution method; type: functional
Method in brief: (§4)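 Liquid dilution in tubes: 1 ml compound solution (stocks 2.5–50 µg/ml, prepared in appropriate solvent) plus 0.2 ml fungal inoculum and 3.8 ml sterile water; checked for turbidity. MIC taken as lowest concentration with no visible growth. Ketoconazole as reference.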

Klebsiella pneumoniae [15] = assay: Antibacterial activity against Klebsiella pneumoniae after 24 hrs by liquid dilution method; type: functional; method in brief: as §3
Escherichia coli [16] = assay: Antibacterial activity against Escherichia coli after 24 hrs by liquid dilution method; type: functional; method in brief: as §3
Streptococcus pyogenes [17] = assay: Antibacterial activity against Streptococcus pyogenes after 24 hrs by liquid dilution method; type: functional; method in brief: as §3
Aspergillus niger [18] = assay: Antifungal activity against Aspergillus niger after 24 hrs by liquid dilution method
Trichoderma viride [19] = assay: Antifungal activity against Trichoderma viride after 72 hrs by liquid dilution method; type: functional; method in brief: as §4
Aspergillus niger [20] = assay: Antifungal activity against Aspergillus niger after 72 hrs by liquid dilution method; type: functional; method in brief: as §4

SMILES | zone of inhibition at 1000 µg/mL (Candida albicans [1]) [mm] | zone of inhibition at 1000 µg/mL (Aspergillus niger [2]) [mm] | zone of inhibition at 1000 µg/mL (Klebsiella pneumoniae [3]) [mm] | zone of inhibition at 1000 µg/mL (Bacillus subtilis [4]) [mm] | zone of inhibition at 1000 µg/mL (Staphylococcus aureus [5]) [mm] | zone of inhibition at 1000 µg/mL (Escherichia coli [6]) [mm] | zone of inhibition at 1000 µg/mL (Streptococcus pyogenes [7]) [mm] | zone of inhibition at 1000 µg/mL (Trichoderma viride [8]) [mm] | zone of inhibition at 1000 µg/mL [9] [mm] | MIC (Bacillus subtilis [10]) [µg/mL] | MIC (Staphylococcus aureus [11]) [µg/mL] | MIC [12] [µg/mL] | MIC (Trichoderma viride [13]) [µg/mL] | MIC (Candida albicans [14]) [µg/mL] | MIC (Klebsiella pneumoniae [15]) [µg/mL] | MIC (Escherichia coli [16]) [µg/mL] | MIC (Streptococcus pyogenes [17]) [µg/mL] | MIC (Aspergillus niger [18]) [µg/mL] | MIC (Trichoderma viride [19]) [µg/mL] | MIC (Aspergillus niger [20]) [µg/mL]
c1coc(-c2nc3ccccc3c3nc4ccccc4n23)c1 | 11 | 13 | 12 | 21 | 25 | 20 | 18 | 6 | 15 |  |  |  |  |  |  |  |  |  |  | 
c1c[nH]c(-c2nc3ccccc3c3nc4ccccc4n23)c1 | 9 | 11 | 12 | 18 | 22 | 18 | 13 | 9 | 14 |  |  |  |  |  |  |  |  |  |  | 
c1cc(-c2nc3ccccc3c3nc4ccccc4n23)nc(-c2nc3ccccc3c3nc4ccccc4n23)c1 | 50 | 50 | 49 | 45 | 52 | 50 | 50 | 45 | 46 | 15 (≈ 29.2 µM) | 2.5 (≈ 4.87 µM) | 5 (≈ 9.74 µM) | 10 (≈ 19.5 µM) | 5 (≈ 9.74 µM) | 5 (≈ 9.74 µM) | 5 (≈ 9.74 µM) | 10 (≈ 19.5 µM) | 2.5 (≈ 4.87 µM) |  | 
c1ccc(-c2nc3ccccc3c3nc4ccccc4n23)c(-c2nc3ccccc3c3nc4ccccc4n23)c1 | 13 | 16 | 15 | 14 | 18 | 20 | 15 | 13 | 12 |  |  |  |  |  |  |  |  |  |  | 
c1cc(-c2nc3ccccc3c3nc4ccccc4n23)cc(-c2nc3ccccc3c3nc4ccccc4n23)c1 | 15 | 18 | 18 | 18 | 21 | 19 | 15 | 12 | 15 |  |  |  |  |  |  |  |  |  |  | 
c1ccc2c(c1)nc(-c1ccc(-c3nc4ccccc4c4nc5ccccc5n34)cc1)n1c3ccccc3nc21 | 16 | 21 | 18 | 19 | 25 | 21 | 18 | 13 | 14 |  |  |  |  |  |  |  |  |  |  | 
c1ccc(-c2nc3ccccc3c3nc4ccccc4n23)cc1 | 10 | 10 | 16 | 14 | 18 | 18 | 13 | 9 | 12 |  |  |  |  |  |  |  |  |  |  | 
c1ccc2c(c1)nc(-c1ccc(-c3nc4ccccc4c4nc5ccccc5n34)s1)n1c3ccccc3nc21 | 51 | 55 | 50 | 50 | 55 | 51 | 52 | 48 | 46 | 10 (≈ 19.3 µM) | 2.5 (≈ 4.82 µM) | 5 (≈ 9.64 µM) | 5 (≈ 9.64 µM) | 2.5 (≈ 4.82 µM) | 5 (≈ 9.64 µM) | 2.5 (≈ 4.82 µM) | 5 (≈ 9.64 µM) | 2.5 (≈ 4.82 µM) |  | 
c1csc(-c2nc3ccccc3c3nc4ccccc4n23)c1 | 48 | 51 | 36 | 45 | 51 | 50 | 50 | 46 | 40 | 15 (≈ 49.8 µM) | 5 (≈ 16.6 µM) | 15 (≈ 49.8 µM) |  | 15 (≈ 49.8 µM) | 15 (≈ 49.8 µM) | 10 (≈ 33.2 µM) | 10 (≈ 33.2 µM) | 5 (≈ 16.6 µM) | 10 (≈ 33.2 µM) | 
c1ccc(-c2nc3ccccc3c3nc4ccccc4n23)nc1 | 48 | 49 | 35 | 42 | 50 | 51 | 49 | 45 | 38 | 20 (≈ 67.5 µM) | 10 (≈ 33.7 µM) | 20 (≈ 67.5 µM) |  | 15 (≈ 50.6 µM) | 20 (≈ 67.5 µM) | 15 (≈ 50.6 µM) | 15 (≈ 50.6 µM) | 10 (≈ 33.7 µM) | 15 (≈ 50.6 µM) | 
CC1(C)S[C@@H]2[C@H](NC(=O)[C@H](N)c3ccccc3)C(=O)N2[C@H]1C(=O)O [AMPICILLIN] |  |  | 45 | 39 | 48 | 40 | 35 |  | 45 | 20 (≈ 57.2 µM) | 10 (≈ 28.6 µM) | 10 (≈ 28.6 µM) |  |  | 10 (≈ 28.6 µM) | 15 (≈ 42.9 µM) | 25 (≈ 71.5 µM) |  |  | 
CC(=O)N1CCN(c2ccc(OCC3COC(Cn4ccnc4)(c4ccc(Cl)cc4Cl)O3)cc2)CC1 (centres undefined) [KETOCONAZOLE] | 40 | 45 |  |  |  |  |  | 41 |  |  |  |  | 20 (≈ 37.6 µM) | 25 (≈ 47 µM) |  |  |  |  |  | 15 (≈ 28.2 µM)
